Assay outcomes from PubChem BioAssay.
KCNQ1 act: potentiators or activators of human KCNQ1 potassium channel | P51787 | CHO-K1 KCNQ1, thallium flux FluxOR fluorescence; stronger effect = higher value | B-score at 10 µM | hit rate 0.35% among 310,000;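 active = fluorescence ratio B-score, a plate-corrected score, at least three library SD, with initial intensity B-score within 5 SD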
Target sequence (P51787 whole entry, looked up): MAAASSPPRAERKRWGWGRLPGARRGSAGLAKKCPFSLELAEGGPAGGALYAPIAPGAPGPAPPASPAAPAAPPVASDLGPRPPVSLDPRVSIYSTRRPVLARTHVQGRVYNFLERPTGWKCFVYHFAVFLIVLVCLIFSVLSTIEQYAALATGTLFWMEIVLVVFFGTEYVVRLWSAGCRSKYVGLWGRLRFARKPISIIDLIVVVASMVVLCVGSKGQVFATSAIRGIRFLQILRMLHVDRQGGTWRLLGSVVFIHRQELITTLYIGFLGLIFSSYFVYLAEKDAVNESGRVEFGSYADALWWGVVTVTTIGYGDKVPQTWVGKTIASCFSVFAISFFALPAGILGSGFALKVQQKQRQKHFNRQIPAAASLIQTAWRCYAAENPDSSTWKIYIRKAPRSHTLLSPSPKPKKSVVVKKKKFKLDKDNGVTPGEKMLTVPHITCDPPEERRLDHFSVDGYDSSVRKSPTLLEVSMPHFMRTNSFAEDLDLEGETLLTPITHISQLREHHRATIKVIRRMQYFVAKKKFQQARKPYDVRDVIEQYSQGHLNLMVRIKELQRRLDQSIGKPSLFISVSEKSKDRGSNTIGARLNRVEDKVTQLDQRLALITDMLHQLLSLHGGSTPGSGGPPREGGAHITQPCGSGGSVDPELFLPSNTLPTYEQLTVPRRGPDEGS
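assay system = KCNQ1-transfected CHO-K1 cells | medium = assay buffer with matched DMSO | probe or stimulus = depolarizing K+/Tl+ stimulus, K2SO4 and Tl2SO4 each 12.5 mM in 5x stock | dosing = single dose | incubation = dye 90 min, compound 20 min, room temperature | detection = kinetic FluxOR fluorescence, 10 s baseline plus 110 s post-stimulus | evaluation = ratio B score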
KCC2 mod: KCC2 (human) Cl- transport modulation. KCC2 cells, thallium flux FluoZin-2 fluorescence. B-score of Tl+ flux slope (higher = more flux/activation; lower = inhibition) at 10 µM. hit rate 2.2% among 190,000;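 active = thallium flux slope and its plate-corrected score both differing from the plate sample mean at a set confidence after two filtering rounds, in either direction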;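 note: slope of fluorescence scaled to starting intensity during 10 to 20 s after thallium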
hERG rescue: shields human hERG channel from block by proarrhythmic agents. activation (rescue from dofetilide block), less the hit threshold, % at 10 µM. AID 1511. CHO-hERG, FluxOR thallium flux, dofetilide IC70 present. hit rate 0.51% among 310,000. Q12809;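 active = activation above the mean of controls blocked by dofetilide plus 5 SD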;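 note: thallium influx through hERG after potassium depolarization seen as dye fluorescence rise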
KCNK3 block: human KCNK3 channel inhibition, primary screen. O14649. CHO-KCNK3 thallium flux, FluxOR fluorescence; stronger effect = lower value. B-score at 10 µM. hit rate 0.84% among 340,000. AID 602410;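 active = B-score under library mean minus 4 SD, starting fluorescence ratio at most library mean plus 5 SD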;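 note: more negative B-score means stronger inhibition of thallium flux through KCNK3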
KCNQ1 inh: human KCNQ1 channel inhibition. P51787. CHO-K1 KCNQ1, FluxOR thallium flux fluorescence; stronger effect = higher value. B-score at 10 µM. hit rate 1.3% among 310,000;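 active = compounds whose thallium flux B-score, printed positive for inhibition, exceeds three library SD while starting fluorescence stays within three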;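 note: channel opened by potassium depolarization with thallium stimulus after 20 min compound exposure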
KCNK9 block: human KCNK9 channel inhibition. Q9NPC2. B-score at 10 µM. HEK293 KCNK9, FluxOR thallium flux fluorescence; stronger effect = lower value. hit rate 1.2% among 310,000;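 active = ratio B-score over 3 SD below the library mean, with starting fluorescence within 5 SD of its mean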;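 note: negative B-score means less thallium flux so channel inhibition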
KCNK9 block conf: confirmation of human KCNK9 potassium channel inhibitors | shares compounds with KCNK9 block | HEK293 KCNK9 cells, FluxOR thallium flux fluorescence | inhibition, % at 10 µM | hit rate 43% among 4,900 | AID 492992;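 active = thallium signal inhibited by more than 5 SD of the compound-free buffer control wells, on both duplicate plates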;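 note: 0% = assay buffer control wells without compound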
Kir2-1 spec: selectivity of KCNK9 modulators against mouse Kir2.1 | shares compounds with KCNK9 block | Kir2.1 cells, FluxOR thallium flux fluorescence | inhibition, % at 10 µM | hit rate 4% among 4,900 | AID 492993;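 active = thallium signal drop more than 5 SD beyond the mean of the no-compound control wells, seen in both duplicate plates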;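 note: signal is fluorescence rise after thallium addition divided by baseline fluorescence; plate controls were assay buffer only for no effect and full block by chlorpromazine control for full effect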
HEK293 Tl ctr: second check of KCNK9 modulator effects in non-induced HEK293 cells. shares compounds with KCNK9 block. FluxOR thallium flux. inhibition, % at 10 µM. hit rate 40% among 4,900. AID 492997;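 active = thallium signal drop beyond 5 SD of the untreated control mean, on both duplicate plates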;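 note: plate controls were buffer only IC0 wells for no effect and SID17386958 at its maximal inhibitory level for full effect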
The depositor's hits bear a star; i = inactive; · = no result shown. The list is not random: actives were taken first. Their share in the collection is about 4.1%.

SMILES	KCNQ1 act	KCC2 mod	hERG rescue	KCNK3 block	KCNQ1 inh	KCNK9 block	KCNK9 block conf	Kir2-1 spec	HEK293 Tl ctr
CCc1ccc(C(=O)c2cnc3ccc(OC)cc3c2N2CCN(CC)CC2)cc1	i	-1	-13	i	i	i	i	i	i
CC(C)C[C@@]12C(=O)N(c3cccc(F)c3)C(=O)N1[C@H](c1ccc(F)cc1)[C@@H]1C(=O)N(C3CCCCC3)C(=O)[C@@H]12	i	·	-5	i	i	i	·	·	·
O=C1[C@@H]2[C@@H]3C[C@@H]([C@H]4ON=C(c5ccc(Cl)cc5)[C@@H]34)[C@@H]2C(=O)N1C1CCCCC1	i	0.93	-6	i	i	i	i	i	i
Cc1ccc(NC(=O)CSc2n[nH]c(-c3cccnc3)n2)c(Br)c1	i	·	-9	i	i	i	·	·	·
Cc1ccc(N2CCN(S(=O)(=O)c3ccc(Cl)s3)CC2C)cc1 (stereo not drawn)	i	·	-9	i	i	i	i	i	i
CC1=Nc2cc(C(=O)N3CCCCC3)ccc2Sc2ccc(C)cc21	i	·	-11	i	i	i	i	i	i
O=C(Nc1ccccc1)OC1CCCCc2cccnc21 (stereo not drawn)	i	-0.43	-10	i	i	i	i	i	28%*
COc1ccccc1CNC(=O)C(CCSC)NC(=O)c1cccc(S(=O)(=O)N2CCOCC2)c1 (stereo not drawn)	·	·	·	i	·	·	·	·	·
CCN(CC)S(=O)(=O)c1ccc(N2CCOCC2)c(NC(=O)C23CC4CC(CC(Cl)(C4)C2)C3)c1	i	-0.089	-10	i	i	i	i	i	i
Cc1ccc(C)c(Oc2cc(NN3CCCCC3)c([N+](=O)[O-])cc2[N+](=O)[O-])c1	i	·	-8	i	i	-11*	32%*	i	i
CCOc1ccc(-c2cc(NC(=O)c3c(F)cccc3F)c(C(=O)O)s2)cc1	i	·	-11	i	i	i	i	i	i
O=C(CC(c1ccccc1)c1cc(Br)ccc1O)NCc1ccco1 (stereo not drawn)	i	·	-17	-11*	i	-11*	48%*	i	i
Nc1cccc(N=[N+]([O-])c2cccc(N)c2)c1	·	·	·	i	·	·	·	·	·
COc1ccccc1C1CCN(Cc2ccccc2)CC1	i	·	-7	i	i	i	·	·	·
Cc1ccccc1N1CCN(C2CCCN(C(=O)c3noc4c3CCCC4)C2)CC1 (stereo not drawn)	i	·	-11	i	i	i	i	i	i
CC(OC(=O)CCNS(=O)(=O)c1ccccc1)C(=O)Nc1ccc(S(=O)(=O)N2CCCCC2)cc1 (stereo not drawn)	·	·	·	i	·	·	·	·	·
N#Cc1c(-c2ccccc2)nc(SCC(=O)N2c3ccccc3Sc3ccccc32)[nH]c1=O	i	-3.6	-38	i	i	i	i	i	25%*
Cc1ccc(C)c(N2CCN(CC3CC=CCC3)CC2)c1 (stereo not drawn)	i	-0.94	4	i	i	i	i	i	i
O=S(=O)(c1ccccc1F)N1CCN(CCc2ccccc2)CC1	i	·	-10	i	i	i	i	i	i
Nn1c(COc2ccccc2F)nnc1SCC(=O)NC1CCCCC1	i	·	-9	i	i	i	·	·	·
CCOc1ccccc1NC(=O)NCCCCc1ccccc1	i	·	-3	i	i	i	·	·	·
Cc1cc(C)c(S(=O)(=O)c2c(C)cccc2C)c(OCC(C)C)n1	i	-0.5	-16	i	i	-9.9*	59%*	i	42%*
O=C(CO/N=C/c1ccc(OC(F)F)cc1)N1CCc2ccccc21	i	0.014	-4	i	i	i	·	·	·
O=C(Nc1cc2c3c(c1)C1CCCC1CN3CC1CCCC21)c1ccccc1 (stereo not drawn)	i	0.068	-10	i	9*	-12*	i	i	i
CCOc1cc(/C=C(/C#N)c2nc3ccccc3[nH]2)ccc1OCc1ccc(C(=O)O)o1	i	-0.83	-18	i	i	i	·	·	·
CC(=O)O[C@H]1[C@H](O)[C@H](Oc2c(O)c(C)c3c4c2[C@@H](C)CC[C@@H]4[C@@H](C)C[C@H]3C=C(C)C)O[C@@H](C)[C@H]1O	·	·	·	i	·	·	·	·	·
